In ChEMBL document CHEMBL1124766, “Novel benzamides as selective and potent gastric prokinetic agents. 1. Synthesis and structure-activity relationships of N-[(2-morpholinyl)alkyl]benzamides” (1990):

Columns and labels:
Mus musculus [1] = experiment: Evaluated for the effects on the gastric emptying rates of phenol red semisolid meal through the stomach in mouse, at a dose of 2 mg/kg administered perorally; assay type: functional; conditions: route oral
Method in brief: (§1)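 Mice or rats fasted 18 h. Compound suspended in 0.5% tragacanth given orally 60 min before a gavaged meal of 0.05% phenol red in 1.5% aqueous methylcellulose (0.2 mL/mouse, 1.5 mL/rat). Animals killed 15 min later; phenol red left in stomach measured (Scarpignato method). Emptying expressed as % enhancement over tragacanth-control mean; Duncan's multiple range test.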

Rattus norvegicus [2] = experiment: Evaluated for the effects on the gastric emptying rates of phenol red semisolid meal through the stomach in rats, at a dose of 2.0 mg/kg administered perorally; assay type: functional; conditions: route oral; method in brief: as §1
Rattus norvegicus [3] = experiment: Evaluated for the effects on the gastric emptying rates of phenol red semisolid meal through the stomach in rats, at a dose of 10.0 mg/kg administered perorally; assay type: functional; conditions: route oral; method in brief: as §1
[4] = molecular target: D(2) dopamine receptor (Canis lupus familiaris) (UniProt Q9GJU1); conditions: 3.0 mg/kg
Chain of D(2) dopamine receptor (Canis lupus familiaris) (Q9GJU1 whole entry): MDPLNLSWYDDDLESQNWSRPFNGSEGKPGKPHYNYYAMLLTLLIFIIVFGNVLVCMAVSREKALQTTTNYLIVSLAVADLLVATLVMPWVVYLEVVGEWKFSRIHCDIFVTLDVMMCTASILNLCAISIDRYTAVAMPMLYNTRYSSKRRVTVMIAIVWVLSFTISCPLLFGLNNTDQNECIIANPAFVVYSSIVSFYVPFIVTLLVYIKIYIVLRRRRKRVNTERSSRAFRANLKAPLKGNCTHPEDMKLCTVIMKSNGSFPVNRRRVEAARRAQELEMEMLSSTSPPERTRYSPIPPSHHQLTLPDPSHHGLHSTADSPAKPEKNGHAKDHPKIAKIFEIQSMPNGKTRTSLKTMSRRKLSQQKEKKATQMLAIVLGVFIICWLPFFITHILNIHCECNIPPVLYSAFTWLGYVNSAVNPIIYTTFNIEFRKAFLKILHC

Rattus norvegicus [5] = experiment: Evaluated for the effects on the gastric emptying rates of resin pellets solid meal through the stomach in rats, at a dose of 5.0 mg/kg administered perorally; assay type: functional; conditions: route oral
Method in brief: (§2)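 Rats fasted 18 h. Compound suspended in 0.5% tragacanth given orally 30 min before 40 resin pellets (Amberlite IRA-93, 1-mm) are delivered into the stomach by tube. Animals killed 1 h later and pellets remaining in the stomach counted (Jacoby method). Result given as % enhancement over tragacanth-control mean; Duncan's multiple range test.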

Rattus norvegicus [6] = experiment: Evaluated for the effects on the gastric emptying rates of phenol red semisolid meal through the stomach in rats, at a dose of 5.0 mg/kg administered perorally; assay type: functional; conditions: route oral; method in brief: as §1
Rattus norvegicus [7] = experiment: Evaluated for the effects on the gastric emptying rates of resin pellets solid meal through the stomach in rats, at a dose of 10 mg/kg administered perorally; assay type: functional; conditions: route oral; method in brief: as §2
Mus musculus [8] = experiment: Evaluated for the effects on the gastric emptying rates of phenol red semisolid meal through the stomach in mouse, at a dose of 5 mg/kg administered perorally; assay type: functional; conditions: route oral; method in brief: as §1
Mus musculus [9] = experiment: Evaluated for the effects on the gastric emptying rates of phenol red semisolid meal through the stomach in mouse, at a dose of 1 mg/kg administered perorally; assay type: functional; conditions: route oral; method in brief: as §1
Rattus norvegicus [10] = experiment: Evaluated for the effects on the gastric emptying rates of phenol red semisolid meal through the stomach in rats, at a dose of 2.0 mg/Kg administered perorally.; assay type: functional; method in brief: as §1
[11] = test system: dopamine D2 receptor (Canis familiaris); experiment: Evaluated for the dopamine D2 receptor antagonistic activity (antagonism of apomorphine-induced emesis in dogs) at a dose of 3.0 mg/kg administered perorally; conditions: Canis lupus familiaris
Rattus norvegicus [12] = experiment: Evaluated for the effects on the gastric emptying rates of phenol red semisolid meal through the stomach in rats, at a dose of 5.0 mg/Kg administered perorally; assay type: functional; method in brief: as §1
Rattus norvegicus [13] = experiment: Evaluated for the effects on the gastric emptying rates of resin pellets solid meal through the stomach in rats, at a dose of 2.0 mg/Kg administered perorally; assay type: functional; method in brief: as §2
Mus musculus [14] = experiment: Evaluated for the effects on the gastric emptying rates of phenol red semisolid meal through the stomach in mouse, at a dose of 5 mg/Kg administered perorally; assay type: functional; method in brief: as §1
Rattus norvegicus [15] = experiment: Evaluated for the effects on the gastric emptying rates of resin pellets solid meal through the stomach in rats, at a dose of 10 mg/Kg administered perorally; assay type: functional; method in brief: as §2
Rattus norvegicus [16] = experiment: Evaluated for the effects on the gastric emptying rates of phenol red semisolid meal through the stomach in rats, at a dose of 10.0 mg/Kg administered perorally; assay type: functional; method in brief: as §1
Mus musculus [17] = experiment: Evaluated for the effects on the gastric emptying rates of phenol red semisolid meal through the stomach in mouse, at a dose of 1 mg/Kg administered perorally; assay type: functional; method in brief: as §1
Mus musculus [18] = experiment: Evaluated for the effects on the gastric emptying rates of phenol red semisolid meal through the stomach in mouse, at a dose of 0.5 mg/Kg administered perorally; assay type: functional; method in brief: as §1
Mus musculus [19] = experiment: Evaluated for the effects on the gastric emptying rates of phenol red semisolid meal through the stomach in mouse, at a dose of 2 mg/Kg administered perorally; assay type: functional; method in brief: as §1
Rattus norvegicus [20] = experiment: Evaluated for the effects on the gastric emptying rates of resin pellets solid meal through the stomach in rats, at a dose of 5.0 mg/Kg administered perorally; assay type: functional; method in brief: as §2
Rattus norvegicus [21] = experiment: Evaluated for the effects on the gastric emptying rates of phenol red semisolid meal through the stomach in rats, at a dose of 0.5 mg/Kg administered perorally; assay type: functional; method in brief: as §1

With CCN(CC)CCNC(=O)c1cc(Cl)c(N)cc1OC [METOCLOPRAMIDE] the GE (Mus musculus [1]) was 20%, the GE (Rattus norvegicus [2]) was 21% and the GE (Rattus norvegicus [3]) was 31%. It also gave an inhibition [4] of 100%, a GE (Rattus norvegicus [5]) of 23% and a GE (Rattus norvegicus [6]) of 26%. The GE (Rattus norvegicus [7]) was 43%, the GE (Mus musculus [8]) was 28% and the GE (Mus musculus [9]) was -10%.

In the case of COc1ccc(S(N)(=O)=O)cc1C(=O)NCC1CN(Cc2ccccc2)CCO1 (configuration not stated), the GE (Rattus norvegicus [10]) is reported as 24%.

Work on CN(C)c1cc(O)c(C(=O)NCC2CN(Cc3ccccc3)CCO2)cc1Cl.O=C(O)C(=O)O (configuration not stated) yielded a GE (Rattus norvegicus [10]) of 27%.

In the case of COc1cc(Cl)ccc1C(=O)NCC1CN(Cc2ccccc2)CCO1.Cl (configuration not stated), the GE (Rattus norvegicus [10]) is reported as 23%.

COc1cc(N)c(Cl)cc1C(=O)NCC1CN(Cc2ccccc2)CCO1 (configuration not stated) [listing 1 of 2 here] showed an inhibition [11] of 4%.

For COc1cc(N)c(Cl)cc1C(=O)NCCC1CN(Cc2ccccc2)CCO1.O=C(O)/C=C/C(=O)O (configuration not stated), the GE (Rattus norvegicus [10]) was 35%.

For COc1cc(N)c(Cl)cc1C(=O)NCC1CN(Cc2ccccc2)CCO1.Cl (configuration not stated), the GE (Rattus norvegicus [10]) was 39%.

NS(=O)(=O)c1ccc(Cl)c(C(=O)NCC2CN(Cc3ccccc3)CCO2)c1 (configuration not stated) gave a GE (Rattus norvegicus [10]) of 18%.

With COc1cc(N)c(Cl)cc1C(=O)NCCCC1CN(Cc2ccccc2)CCO1.O=C(O)C(=O)O (configuration not stated) the GE (Rattus norvegicus [10]) was 23%.

Compound COc1cc(N)c(Br)cc1C(=O)NCC1CN(Cc2ccccc2)CCO1 (configuration not stated) has a GE (Rattus norvegicus [10]) of 10%.

COc1ccc(Cl)cc1C(=O)NCC1CN(Cc2ccccc2)CCO1.Cl (configuration not stated) gave a GE (Rattus norvegicus [10]) of 19%.

With COc1cc(N)c([N+](=O)[O-])cc1C(=O)NCC1CN(Cc2ccccc2)CCO1.O (configuration not stated) the GE (Rattus norvegicus [10]) was 14%.

Work on COc1cc(Cl)c(N)cc1C(=O)NCC1CN(Cc2ccccc2)CCO1 (configuration not stated) yielded a GE (Rattus norvegicus [10]) of 10%.

In the case of CCOc1cc(N(C)C)c(Cl)cc1C(=O)NCC1CN(Cc2ccccc2)CCO1.O=C(O)C(=O)O (configuration not stated), the GE (Rattus norvegicus [10]) is reported as 51%.

Compound COc1cc(N)c(Cl)cc1C(=O)NCC1CN(Cc2ccccc2)CCO1 (configuration not stated) [listing 2 of 2 here] has a GE (Rattus norvegicus [12]) of 35%, a GE (Rattus norvegicus [13]) of 49% and a GE (Mus musculus [14]) of 68%. For the same compound, the GE (Rattus norvegicus [15]) was 78%, the GE (Rattus norvegicus [16]) was 52% and the GE (Mus musculus [17]) was 49%. For the same compound, the GE (Mus musculus [18]) was 50%, the GE (Mus musculus [19]) was 46% and the GE (Rattus norvegicus [20]) was 70%. For the same compound, the GE (Rattus norvegicus [10]) was 26% and the GE (Rattus norvegicus [21]) was 18%.

COc1cc(N)ccc1C(=O)NCC1CN(Cc2ccccc2)CCO1 (configuration not stated) gave a GE (Rattus norvegicus [10]) of 11%.

With Nc1ccc(C(=O)NCC2CN(Cc3ccccc3)CCO2)cc1Cl.O=C(O)C(=O)O (configuration not stated) the GE (Rattus norvegicus [10]) was 30%.

With CCOc1cc(N)c(Cl)cc1C(=O)NCCC1CN(Cc2ccccc2)CCO1 (configuration not stated) the GE (Rattus norvegicus [10]) was 45%.

O=C(NCC1CN(Cc2ccccc2)CCO1)c1cccc2c1OCO2.O=C(O)/C=C/C(=O)O (configuration not stated) showed a GE (Rattus norvegicus [10]) of 30%.
